# Sampled rows, rich in hits. Any-hit rate of the full collection: about 0.27%.
# XiGFP reactiv – activators of X-chromosome reactivation in mouse fibroblasts; XiGFP mouse fibroblasts, % GFP-positive cells imaging, 3 d; cells co-treated with 5-aza-dC sensitizer; scaled so ellipticine positive control = 100%; activation, % at 7.58 µM; 360,000 tested, 0.055% active; AID 743238;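 active means mean normalized replicate activation at least 10% and every replicate at or above 10%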;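 further: 0% = median of on-plate neutral control wells and 100% = ellipticine 6 µM median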
#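 System: 68-5-11 XiGFP fibroblast line; Timing: 3 days compound exposure; Compound dosing: one concentration, pinned; Benchmarks: positive control ellipticine, 6 µM final; Buffer or medium: DMEM containing 5-aza-dC.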
# CaV13 FRET inh – Disruptors of the CACNA1D IQ motif to Ca2+-dependent inactivation inhibitor domain association, primary screening, Förster resonance energy transfer in intact living … | HEK cells, CFP/YFP FRET ICDI-IQ, plate reader, 10 min; percent FRET-ratio fall versus neutral wells | inhibition, % at 12.3 µM | 340,000 tested, 0.098% active | AID 743397;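 active means mean replicate inhibition of at least 30% and at least 1% of replicates passing that level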;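 further: 0% = median of the neutral control wells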
# PvdQ inh – blocks Pseudomonas aeruginosa PvdQ acylase activity | purified PvdQ acylase, fluorescence plate reader | inhibition, % at 10 µM | 340,000 tested, 0.063% active; in the data active means inhibition above about 30%, passing the limit was not always enough;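 further: 0% = vehicle neutral wells and 100% = reference inhibitor wells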
# ERAP1 inh – inhibitors of human ERAP1 aminopeptidase; Q9NZ08; recombinant ERAP1, Leu-AMC fluorescence, 60 min; inhibition, % at 10.7 µM; 340,000 tested, 0.15% active;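 active means mean replicate inhibition of at least 30%, or all replicates individually reaching that 30% level; inactive means mean below 30% and not every replicate reaching it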;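 further: 0% = neutral control wells and 100% = L-leucinethiol positive control wells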
# Target sequence (Q9NZ08 whole entry, looked up): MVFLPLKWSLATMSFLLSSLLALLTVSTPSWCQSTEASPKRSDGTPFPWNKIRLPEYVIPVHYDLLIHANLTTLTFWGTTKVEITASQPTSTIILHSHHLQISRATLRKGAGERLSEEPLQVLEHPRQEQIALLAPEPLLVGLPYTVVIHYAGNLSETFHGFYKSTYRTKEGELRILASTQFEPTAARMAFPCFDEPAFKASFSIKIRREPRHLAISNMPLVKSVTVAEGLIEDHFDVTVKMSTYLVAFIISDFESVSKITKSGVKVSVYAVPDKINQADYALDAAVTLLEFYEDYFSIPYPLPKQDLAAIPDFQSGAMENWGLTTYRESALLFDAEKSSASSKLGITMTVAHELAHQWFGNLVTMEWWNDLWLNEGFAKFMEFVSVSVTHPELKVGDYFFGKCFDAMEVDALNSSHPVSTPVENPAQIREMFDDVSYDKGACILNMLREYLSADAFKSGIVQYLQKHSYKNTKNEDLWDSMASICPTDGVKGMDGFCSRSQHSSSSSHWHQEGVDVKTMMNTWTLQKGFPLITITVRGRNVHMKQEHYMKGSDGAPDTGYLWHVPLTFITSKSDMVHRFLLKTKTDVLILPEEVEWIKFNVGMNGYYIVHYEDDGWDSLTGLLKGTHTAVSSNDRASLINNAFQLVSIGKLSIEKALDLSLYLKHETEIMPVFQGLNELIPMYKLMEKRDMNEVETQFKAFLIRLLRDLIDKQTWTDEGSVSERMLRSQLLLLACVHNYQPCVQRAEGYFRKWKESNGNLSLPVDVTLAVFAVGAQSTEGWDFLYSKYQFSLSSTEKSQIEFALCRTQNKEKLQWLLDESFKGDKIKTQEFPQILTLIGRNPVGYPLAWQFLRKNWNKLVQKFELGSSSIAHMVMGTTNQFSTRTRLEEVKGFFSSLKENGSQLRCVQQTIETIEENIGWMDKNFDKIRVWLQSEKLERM
# Active calls of the source: *; nt = no result given; + = active, no number.
SMILES,XiGFP reactiv,CaV13 FRET inh,PvdQ inh,ERAP1 inh
COc1ccccc1NS(=O)(=O)c1cc(NC(=O)CNC(=O)c2ccccc2)ccc1C,0,-2,5,2
COc1ccc2c3c([nH]c2c1)[C@H](CO)N(Cc1cc(F)ccc1F)CC31CN(C)C1,0,nt,nt,40*
CCN1/C(=C/c2ccc3cc(C)ccc3[n+]2CC)Sc2cc(C)ccc21,102*,-6,-23,12
Cc1noc(C)c1S(=O)(=O)N(C)C[C@H]1Oc2ccc(NC(=O)Nc3ccc(C(F)(F)F)cc3)cc2C(=O)N([C@H](C)CO)C[C@@H]1C,0,nt,nt,nt
Cc1noc(NS(=O)(=O)c2ccc(NC(=O)CSc3ncccn3)cc2)c1C,0,8,-17,nt
O=C([C@@H]1[C@@H](CO)[C@@H]2Cn3c(cccc3=O)[C@@H]2N1Cc1ccccc1Cl)N1CCOCC1,0,nt,nt,1
COc1ccc(-n2sc3ccccc3c2=O)cc1,0,-5,nt,75*
Cc1cc2c(C)cc(=O)oc2c2c1NCCC2,nt,33*,-79,-271
Cc1c(C=O)c2ccccn2c1C(=O)c1cccs1,0,32*,5,-4
CCCC(=O)N1CC2(CN(C(C)=O)C2)c2c(n(C)c3cc(OC)ccc23)[C@H]1CO,0,nt,nt,nt
Cc1cccn2c(=O)c3cc(C(=O)NCc4ccco4)c(=N)n(CCc4ccccc4)c3nc12,0,39*,-16,nt
O=C(CN1C(=O)NC2(CCCC2)C1=O)Oc1ccc2ccc(=O)oc2c1,0,-1,-15,57*
CC(C)c1ccc(OC(=O)c2ccc3c(=O)n4c(nc3c2)CCC4)cc1,0,-5,-4,78*
O=c1oc2ccccc2cc1-c1nc2c(s1)CCc1ccccc1-2,0,-8,-6,nt
COc1cc(C=C2C(=O)C=CC2=O)ccc1O,2,-10,nt,53*
C[C@H](CO)N1C[C@H](C)[C@@H](CN(C)Cc2ccncc2)Oc2c(NC(=O)Cn3cnnn3)cccc2C1=O,0,nt,nt,nt
CCOc1ccc2c(c1)[N+](C)(C)C(C)(C)C=C2C,0,-5,6,41*
COc1ccccc1N(C(C)=O)C1=C(Cl)C(=O)c2ccccc2C1=O,0,-6,nt,61*
O=C(COC(=O)c1ccccc1)c1ccc(S(=O)(=O)N2CCCCC2)cc1,0,-5,-12,-5
Nc1nc(-c2ccc3ccccc3c2)cs1,0,-1,-8,-2
Cc1cccc(-c2ccc([C@H]3[C@@H](CO)N4C(=O)CN(C(=O)c5cnccn5)C[C@H]34)cc2)c1,1,nt,nt,nt
COc1ccc2sc3ccccc3c(=O)c2c1,nt,-7,7,nt
CN1CCN(S(=O)(=O)c2ccc(C3CCCCC3)cc2)CC1,0,-6,-3,96*
FC(F)(F)CN1C[C@@H]2C(c3ccccc3)[C@H](C1)N2CC(F)(F)F (stereo not given in full),0,nt,nt,nt
C[C@H]1CN(C)C(=O)c2cc(N(C)C)ccc2O[C@@H]1CN(C)C(=O)OC(C)(C)C,0,nt,nt,nt
SMILES,XiGFP reactiv,CaV13 FRET inh,PvdQ inh,ERAP1 inh
O=C1/C(=C/c2cccc([N+](=O)[O-])c2)Oc2cc(O)ccc21,0,-23,41*,-6
C[C@@H]1CCCCO[C@H](CN(C)C(=O)c2ccncc2)[C@@H](C)CN([C@H](C)CO)C(=O)c2cc(NC(=O)Cc3ccccc3)ccc2O1,0,nt,nt,-6
CC(C)NC(=O)/C(C#N)=C/c1cccc(NC(=O)c2ccccc2Cl)c1,0,-5,-7,7
O=C(NCc1ccc(S(=O)(=O)Nc2ccccc2Cl)s1)c1ccccc1,0,-5,-14,2
CCOC(=O)c1c(C)n(C)c2ccc(OCC(O)CN3CCC(C)CC3)cc12 (stereo not given),0,40*,-8,nt
Cc1cccc(NC(=O)c2ccc3c(c2)OCCO3)n1,nt,nt,37*,nt
N#Cc1ccc(OCC(=O)OCC(=O)N2CCc3ccccc32)cc1,0,35*,nt,0
CCCCCCCCC[n+]1cccc2c3ccccc3ccc21,nt,nt,-13,nt
COc1ccc(CNC(=O)c2sc(=O)n(Cc3ccc(C)cc3)c2C)cc1OC,0,55*,nt,nt
